≈ marks a conversion by molar mass, not a printed value.
How the values were obtained:
Type in all cases: functional
Acinetobacter baumannii [1] = assay: (§1) Antibacterial activity against Acinetobacter baumannii ATCC 19606 by Etest method in presence of […] NAB739
Acinetobacter baumannii [2] = assay: Antibacterial activity against Acinetobacter baumannii ATCC 19606 by Etest method in presence of 1 ug/ml NAB739
Acinetobacter baumannii [3] = assay: Antibacterial activity against Acinetobacter baumannii ATCC 19606 by Etest method in presence of NAB739
Acinetobacter baumannii [4] = assay: Antibacterial activity against Acinetobacter baumannii ATCC 19606 by Etest method
Acinetobacter baumannii [5] = assay: as §1; remark: listed apart in the source
Pseudomonas aeruginosa [6] = assay: Antibacterial activity against Pseudomonas aeruginosa ATCC 27853by Etest method in presence of 2 ug/ml NAB739
Acinetobacter baumannii [7] = assay: (§2) Antibacterial activity against Acinetobacter baumannii F264 by Etest method in presence of […] NAB739
Acinetobacter baumannii [8] = assay: Antibacterial activity against Acinetobacter baumannii F264 by Etest method in presence of NAB739
Pseudomonas aeruginosa [9] = assay: Antibacterial activity against Pseudomonas aeruginosa ATCC 27853by Etest method in presence of 1 ug/ml NAB739
Method in brief: (§3)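 MICs of the antibiotic taken from E-strips on Mueller-Hinton agar, run both with and without peptide. […] Inoculum was prepared per the strip manufacturer, matching CLSI M2-A9.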

Acinetobacter baumannii [10] = assay: as §2; remark: listed apart in the source
Acinetobacter baumannii [11] = assay: Antibacterial activity against Acinetobacter baumannii F264 by Etest method in presence of 1 ug/ml NAB739
Acinetobacter baumannii [12] = assay: Antibacterial activity against Acinetobacter baumannii F264 by Etest method in presence of 0.5 ug/ml NAB739
Pseudomonas aeruginosa [13] = assay: Antibacterial activity against Pseudomonas aeruginosa ATCC 27853by Etest method; method in brief: as §3
Pseudomonas aeruginosa [14] = assay: (§4) Antibacterial activity against Pseudomonas aeruginosa ATCC 27853by Etest method in presence of […] NAB739
Pseudomonas aeruginosa [15] = assay: Antibacterial activity against Pseudomonas aeruginosa ATCC 27853by Etest method in presence of 0.5 ug/ml NAB739; method in brief: as §3
Acinetobacter baumannii [16] = assay: Antibacterial activity against Acinetobacter baumannii ATCC 19606 by Etest method in presence of 0.5 ug/ml NAB739
Acinetobacter baumannii [17] = assay: Antibacterial activity against Acinetobacter baumannii F264 by Etest method
Method in brief: (§5)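 E-strip MIC on Mueller-Hinton agar without added peptide; inoculum per manufacturer, matching CLSI M2-A9.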

Pseudomonas aeruginosa [18] = assay: as §4; remark: listed apart in the source
Escherichia coli [19] = assay: Antibacterial activity against Escherichia coli ATCC […] by Etest method in presence of 4 ug/ml NAB7064
Escherichia coli [20] = assay: Antibacterial activity against Escherichia coli IH3080 by Etest method; method in brief: as §5
Enterobacter cloacae [21] = assay: Antibacterial activity against Enterobacter cloacae ATCC 23355 […] by Etest method in presence of 2 ug/ml NAB7062
Escherichia coli [22] = assay: Ratio of the MIC for Escherichia coli ATCC 25992 in the absence of NAB7061 to MIC for Escherichia coli ATCC 25992 in the presence of 4 ug/ml of NAB7061
Escherichia coli [23] = assay: Ratio of the MIC for Escherichia coli IH3080 in the absence of NAB7061 to MIC for Escherichia coli IH3080 in the presence of 4 ug/ml of NAB7061
Enterobacter cloacae [24] = assay: Antibacterial activity against Enterobacter cloacae ATCC 23355 by Etest method; method in brief: as §5
Escherichia coli [25] = assay: Antibacterial activity against Escherichia coli IH3080 by Etest method in presence of NAB7061
Escherichia coli [26] = assay: Antibacterial activity against Escherichia coli IH3080 by Etest method in presence of 4 ug/ml NAB7064
Klebsiella pneumoniae [27] = assay: Antibacterial activity against Klebsiella pneumoniae ATCC 13883 by Etest method in presence of 2 ug/ml NAB7061; method in brief: as §3
Klebsiella pneumoniae [28] = assay: Antibacterial activity against Klebsiella pneumoniae ATCC 13883 by Etest method in presence of 4 ug/ml NAB7061; method in brief: as §3
Escherichia coli [29] = assay: Antibacterial activity against Escherichia coli ATCC 25992 by Etest method; method in brief: as §5
Escherichia coli [30] = assay: Antibacterial activity against Escherichia coli ATCC […] by Etest method in presence of 1 ug/ml NAB7061
Klebsiella pneumoniae [31] = assay: Ratio of the MIC for Klebsiella pneumoniae ATCC 13883 in the absence of NAB7061 to MIC for Klebsiella pneumoniae ATCC 13883 in the presence of 4 ug/ml of NAB7061
Enterobacter cloacae [32] = assay: Antibacterial activity against Enterobacter cloacae ATCC 23355 […] by Etest method in presence of NAB7061
Enterobacter cloacae [33] = assay: Ratio of the MIC for Enterobacter cloacae ATCC 23355 in the absence of NAB7061 to MIC for Enterobacter cloacae ATCC 23355 […] in the presence of 4 ug/ml of NAB7061
Klebsiella pneumoniae [34] = assay: Antibacterial activity against Klebsiella pneumoniae ATCC 13883 by Etest method in presence of NAB7061; method in brief: as §3
Enterobacter cloacae [35] = assay: Antibacterial activity against Enterobacter cloacae ATCC 23355 […] by Etest method in presence of 1 ug/ml NAB7061
Klebsiella pneumoniae [36] = assay: Antibacterial activity against Klebsiella pneumoniae ATCC 13883 by Etest method in presence of 1 ug/ml NAB7061; method in brief: as §3
Escherichia coli [37] = assay: Antibacterial activity against Escherichia coli IH3080 by Etest method in presence of 2 ug/ml NAB7062
Escherichia coli [38] = assay: Antibacterial activity against Escherichia coli ATCC […] by Etest method in presence of 2 ug/ml NAB7062
Enterobacter cloacae [39] = assay: Antibacterial activity against Enterobacter cloacae ATCC 23355 […] by Etest method in presence of 4 ug/ml NAB7064
Escherichia coli [40] = assay: Antibacterial activity against Escherichia coli IH3080 by Etest method in presence of 1 ug/ml NAB7061
Escherichia coli [41] = assay: Antibacterial activity against Escherichia coli ATCC […] by Etest method in presence of NAB7061
Klebsiella pneumoniae [42] = assay: Antibacterial activity against Klebsiella pneumoniae ATCC 13883 by Etest method; method in brief: as §3

Q: For `C[C@@H](O)[C@H]1C(=O)N2C(C(=O)O)=C(S[C@@H]3CN[C@H](C(=O)N(C)C)C3)[C@H](C)[C@H]12` [MEROPENEM], which MIC (Acinetobacter baumannii [1]) is on record?
A: 1 µg/mL

Q: What about the MIC (Acinetobacter baumannii [2]) of the same compound?
A: 0.125 µg/mL

Q: And the “fractional inhibitory concentration index (FICI)” value (Acinetobacter baumannii [3])?
A: 0.5

Q: And the MIC (Acinetobacter baumannii [4])?
A: 1 µg/mL (≈ 2.61 µM)

Q: What about the MIC (Acinetobacter baumannii [5]) of the same compound?
A: 0.5 µg/mL

Q: And the MIC (Pseudomonas aeruginosa [6])?
A: 0.25 µg/mL

Q: What about the MIC (Acinetobacter baumannii [7]) of the same compound?
A: 32 µg/mL

Q: And the “fractional inhibitory concentration index (FICI)” value (Acinetobacter baumannii [8])?
A: 0.281

Q: And the MIC (Pseudomonas aeruginosa [9])?
A: 0.25 µg/mL

Q: And the MIC (Acinetobacter baumannii [10])?
A: 6 µg/mL

Q: And the MIC (Acinetobacter baumannii [11])?
A: 0.38 µg/mL

Q: And the MIC (Acinetobacter baumannii [12])?
A: 1 µg/mL

Q: What about the MIC (Pseudomonas aeruginosa [13]) of the same compound?
A: 0.25 µg/mL (≈ 0.652 µM)

Q: And the MIC (Pseudomonas aeruginosa [14])?
A: 0.25 µg/mL

Q: And the MIC (Pseudomonas aeruginosa [15])?
A: 0.25 µg/mL

Q: And the MIC (Acinetobacter baumannii [16])?
A: 0.25 µg/mL

Q: And the MIC (Acinetobacter baumannii [17])?
A: > 32 µg/mL

Q: And the MIC (Pseudomonas aeruginosa [18])?
A: 0.25 µg/mL

Q: `C/C(=C\C(=O)OCCCCCCCCC(=O)O)C[C@@H]1OC[C@H](C[C@@H]2O[C@H]2[C@@H](C)[C@H](C)O)[C@@H](O)[C@H]1O` [MUPIROCIN] was tested. Which MIC (Escherichia coli [19]) did it give?
A: 1.5 µg/mL

Q: What about the MIC (Escherichia coli [20]) of the same compound?
A: 128 µg/mL (≈ 256 µM)

Q: What about the MIC (Enterobacter cloacae [21]) of the same compound?
A: 8 µg/mL

Q: And the Ratio (Escherichia coli [22])?
A: 64

Q: And the Ratio (Escherichia coli [23])?
A: 64

Q: And the MIC (Enterobacter cloacae [24])?
A: 48 µg/mL (≈ 95.9 µM)

Q: What about the MIC (Escherichia coli [25]) of the same compound?
A: 0.146 µg/mL

Q: And the MIC (Escherichia coli [26])?
A: 1.5 µg/mL

Q: What about the MIC (Klebsiella pneumoniae [27]) of the same compound?
A: 12 µg/mL

Q: And the MIC (Klebsiella pneumoniae [28])?
A: 2 µg/mL

Q: What about the MIC (Escherichia coli [29]) of the same compound?
A: 256 µg/mL (≈ 511 µM)

Q: And the MIC (Escherichia coli [30])?
A: 16 µg/mL

Q: What about the Ratio (Klebsiella pneumoniae [31]) of the same compound?
A: 24

Q: What about the MIC (Enterobacter cloacae [32]) of the same compound?
A: 0.293 µg/mL

Q: What about the Ratio (Enterobacter cloacae [33]) of the same compound?
A: 250

Q: What about the MIC (Klebsiella pneumoniae [34]) of the same compound?
A: ≤ 0.167 µg/mL

Q: What about the MIC (Enterobacter cloacae [35]) of the same compound?
A: 24 µg/mL

Q: What about the MIC (Klebsiella pneumoniae [36]) of the same compound?
A: 24 µg/mL

Q: And the MIC (Escherichia coli [37])?
A: 12 µg/mL

Q: And the MIC (Escherichia coli [38])?
A: 4 µg/mL

Q: And the MIC (Enterobacter cloacae [39])?
A: 0.19 µg/mL

Q: And the MIC (Escherichia coli [40])?
A: 16 µg/mL

Q: What about the “fractional inhibitory concentration index (FICI)” value (Escherichia coli [41]) of the same compound?
A: 0.127

Q: What about the MIC (Klebsiella pneumoniae [42]) of the same compound?
A: 64 µg/mL (≈ 128 µM)

— ChEMBL document CHEMBL1671867, “Novel polymyxin derivatives carrying only three positive charges are effective antibacterial agents” (Antimicrob Agents Chemother, 2008)
